From ChEMBL document CHEMBL4354865 (J Med Chem, 2020) come the findings set out here.

Series [1] is described as follows: Half life in BALB/c mouse at 10 mg/kg, iv by LC-MS analysis. Format: ADME, organism-based. The settings on record: in vivo. In outline: (§1)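 Mice received a single i.v. dose of 10 mg/kg. Serial blood samples were taken and PK parameters derived, including half-life, clearance, volume of distribution and Cmax.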
The target of series [2] is Indoleamine 2,3-dioxygenase 1 (Mus musculus, UniProt P28776). The series is described as follows: Inhibition of mouse IDO1 transfected in P815 cells assessed as reduction in L-Kyn level measured after 16 hrs by HPLC analysis. Format: cell-based. In outline:
(§2)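 P815 mastocytoma cells stably expressing mouse IDO1 (P1.IDO1) or TDO (P1.TDO) were treated with serial dilutions for 16 h. L-Kyn secreted into the culture supernatant was quantified by HPLC, and an IC50 was determined in each line.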

Series [3] addresses T1, Indoleamine 2,3-dioxygenase 1 (Homo sapiens, UniProt P14902). The series is described as follows: Inhibition of IDO1 in IFNgamma-stimulated human A375 cells assessed as reduction in L-Kyn level measured after 48 hrs by HPLC analysis.
Target sequence in this assay (P14902 whole entry): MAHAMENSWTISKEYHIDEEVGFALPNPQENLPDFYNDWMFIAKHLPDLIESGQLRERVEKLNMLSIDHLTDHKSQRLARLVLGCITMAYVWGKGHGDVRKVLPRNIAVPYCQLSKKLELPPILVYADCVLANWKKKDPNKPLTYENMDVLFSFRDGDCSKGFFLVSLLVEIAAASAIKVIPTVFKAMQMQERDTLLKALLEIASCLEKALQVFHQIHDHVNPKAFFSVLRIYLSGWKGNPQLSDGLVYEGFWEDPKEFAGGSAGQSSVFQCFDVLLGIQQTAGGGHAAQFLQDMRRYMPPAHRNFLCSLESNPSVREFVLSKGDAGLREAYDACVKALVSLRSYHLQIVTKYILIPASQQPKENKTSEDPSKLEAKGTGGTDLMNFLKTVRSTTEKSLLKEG
Series [4] deals with T1, Indoleamine 2,3-dioxygenase 1. The series is described as follows: Inhibition of IDO1 in IFNgamma-stimulated human A375 cells assessed as reduction in L-Kyn level at 1 uM measured after 48 hrs by HPLC analysis relative to control. In outline: (§3)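 A375 cells, unstimulated or stimulated with recombinant human IFN-γ, were left untreated or treated with 1 µM compound for 48 h. L-Kyn was measured by HPLC and cell viability was assessed.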
Target sequence in this assay (P14902 whole entry, looked up): as the sequence (P14902 whole entry) above

Series [5] in a line: Cytotoxicity against human A375 cells assessed as cell viability at 1 uM measured after 48 hrs by MTT assay relative to control. The settings on record: read-out: Activity. Format: cell-based, A-375. The method in brief: as §3
A short description of series [6]: Volume of distribution in BALB/c mouse at 10 mg/kg, iv by LC-MS analysis. It counts as ADME, organism-based. The settings on record: in vivo. In outline: as §1
Series [7] deals with T1, Indoleamine 2,3-dioxygenase 1. As to the kind of experiment: Inhibition of IDO1 in IFNgamma-stimulated human DAN-G cells assessed as reduction in L-Kyn level measured after 48 hrs by HPLC analysis. It counts as cell-based.
Target sequence in this assay (P14902 whole entry): as above
Series [8] deals with Monocyte. As to the kind of experiment: Cytotoxicity against human monocytes assessed as reduction in cell viability at 30 uM measured after 24 hrs by Annexin-V APC/7-AAD staining based flow cytometric analysis. In outline:
(§4)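 Monocytes from healthy donors (n=3) and from PDAC patients (n=3) were treated for 24 h, with DMSO as control. Viability was normalized to untreated cells. Healthy-donor cells received a range of concentrations; PDAC cells received 30 µM.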
In general terms: A flow cytometer gives signals particle by particle.

Series [9] is filed under the species Mus musculus. As to the kind of experiment: Selectivity ratio of IC50 for inhibition of mouse TDO transfected in P815 cells to IC50 for inhibition of mouse IDO1 transfected in P815 cells. Format: cell-based. In outline:
as §2

The nature of series [10]: Inhibition of CYP450 in rat liver microsomes assessed as reduction in aminopyrine N-demethylase activity preincubated for 3 mins followed by NADPH addition and measured after 15 mins by iodometric titration method. Format: ADME. The method in brief:
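CYP inhibition read by aminopyrine N-demethylase activity, with IC50 determined from concentration–response curves. Ketoconazole (CYP3A inhibitor) served as reference.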
Background: Liver microsomes are vesicles of endoplasmic reticulum, rich in cytochrome P450 enzymes.

A short description of series [11]: Drug metabolism in CD-1 mouse liver microsomes assessed as benzimidazole oxidation at 50 uM measured after 1 hr by LC-HRMS analysis. Format: ADME, Microsome.
Series [12] is described as follows: Drug metabolism in CD-1 mouse liver microsomes assessed as oxidative N-dealkylation at 50 uM measured after 1 hr by LC-HRMS analysis. It counts as ADME, Microsome.
Series [13] is described as follows: Cmax in BALB/c mouse at 10 mg/kg, iv by LC-MS analysis. Format: ADME, organism-based. Further details: dose 10 mg/kg, route intravenous. The settings on record: in vivo. In outline: as §1
Series [14] concerns the target T1, Indoleamine 2,3-dioxygenase 1. As to the kind of experiment: Inhibition of IDO1 in IFNgamma-stimulated human MCF7 cells assessed as reduction in L-Kyn level measured after 48 hrs by HPLC analysis. Format: cell-based.
Target sequence in this assay (P14902 whole entry): as above
The target is the same in series [15]. As to the kind of experiment: Inhibition of IDO1 in PDAC patient derived suppressive monocytes co-cultured with human PBMC assessed as reduction in anti-CD3/anti-CD28-stimulated CD3+T cell proliferation at 30 uM preincubated for 4 days followed by co-culturing of monocytes and measured after 24 hrs by flow cytometric analysis.
Target sequence in this assay (P14902 whole entry, looked up): as the sequence (P14902 whole entry) above
Series [16] has as its target Tryptophan 2,3-dioxygenase (Mus musculus, UniProt P48776). As to the kind of experiment: Inhibition of mouse TDO transfected in P815 cells assessed as reduction in L-Kyn level measured after 16 hrs by HPLC analysis. It counts as cell-based. The method in brief: as §2
For series [17], the system named is Mus musculus. The series is described as follows: In vivo inhibition of IDO1 in BALB/c mouse assessed as reduction in L-kyn level at 10 mg/kg, iv measured up to 8 hrs by LC-HRMS analysis.
For series [18], the system named is Monocyte. As to the kind of experiment: Effect on anti-CD3/anti-CD28-stimulated CD3+T cell proliferation in PDAC patient derived non-suppressive monocytes co-cultured with human PBMC at 30 uM preincubated for 4 days followed by co-culturing of monocytes and measured after 24 hrs by flow cytometric analysis. It counts as cell-based. In outline: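 PDAC patient monocytes (suppressive or non-suppressive) were pre-treated with 30 µM compound or DMSO, then co-cultured for 4 days with Cell Trace-labelled activated CD3+ T cells. T-cell proliferation was read from proliferation peaks and normalized to activated T cells cultured without myeloid cells. Data are mean ± SEM; Mann-Whitney test.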

The nature of series [19]: Metabolic stability in CD-1 mouse liver microsomes assessed as parent compound remaining at 50 uM measured after 1 hr in presence of NADPH generating system by UV-LC/MS analysis. It counts as ADME, Microsome. The settings on record: read-out: Stability. The method in brief: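 Mouse liver microsomes activated with NADPH. Residual parent compound was measured after 1 h incubation.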

Series [20] in a line: Metabolic stability in CD-1 mouse liver microsomes assessed as parent compound remaining at 50 uM measured after 1 hr in presence of NADPH by UV-LC/MS analysis.
In series [21] the test system is Monocyte. The series is described as follows: Cytotoxicity against PDAC patient derived monocytes assessed as reduction in cell viability at 30 uM measured after 24 hrs by Annexin-V APC/7-AAD staining based flow cytometric analysis. The settings on record: human. The method in brief: as §4
For series [22], the target named is T1, Indoleamine 2,3-dioxygenase 1. As to the kind of experiment: Selectivity ratio of IC50 for IDO1 in IFNgamma-stimulated human DAN-G cells to IC50 for IDO1 in IFNgamma-stimulated human A375 cells.
Target sequence in this assay (P14902 whole entry, looked up): as the sequence (P14902 whole entry) above
The nature of series [23]: Inhibition of CYP3A in rat liver microsomes assessed as reduction in aminopyrine N-demethylase activity preincubated for 3 mins followed by NADPH addition and measured after 15 mins by iodometric titration method. Format: ADME. In outline:
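IC50 derived by fitting concentration–response curves for inhibition of aminopyrine N-demethylase activity, with ketoconazole run as the reference CYP3A inhibitor.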

The target of series [24] is T1, Indoleamine 2,3-dioxygenase 1. As to the kind of experiment: Inhibition of IDO1 in IFNgamma-stimulated human LXF-289 cells assessed as reduction in L-Kyn level measured after 48 hrs by HPLC analysis.
Target sequence in this assay (P14902 whole entry): as above
In series [25] the test system is Mus musculus. The series is described as follows: In vivo inhibition of IDO1 in BALB/c mouse assessed as reduction in L-kyn level at 10 mg/kg, iv measured up to 30 mins by LC-HRMS analysis. Format: functional, organism-based. The method in brief:
(§5)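 After a single 10 mg/kg i.v. dose in mice, plasma L-Kyn was measured at 0, 2, 5, 15 and 30 min and at 8 h post-injection, and compared with basal level.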

Series [26] deals with T1, Indoleamine 2,3-dioxygenase 1. The series is described as follows: Binding affinity to NT650-NHS fluorophore-labeled recombinant human N-terminal His-tagged IDO1 expressed in Escherichia coli measured after 10 mins by microscale thermophoresis assay.
Target sequence in this assay (P14902 whole entry): as above
Series [27] relates to Mus musculus. As to the kind of experiment: In vivo inhibition of IDO1 in BALB/c mouse assessed as reduction in L-kyn level at 10 mg/kg, iv measured after 8 hrs by LC-HRMS analysis. Format: functional, organism-based. The method in brief:
as §5

Series [28] concerns the target T1, Indoleamine 2,3-dioxygenase 1. The series is described as follows: Selectivity ratio of IC50 for IDO1 in IFNgamma-stimulated human DAN-G cells to IC50 for IDO1 in IFNgamma-stimulated human HeLa cells.
Target sequence in this assay (P14902 whole entry, looked up): as the sequence (P14902 whole entry) above
The target is the same in series [29]. The series is described as follows: Inhibition of IDO1 in IFNgamma-stimulated human HepG2 cells assessed as reduction in L-Kyn level measured after 48 hrs by HPLC analysis. It counts as cell-based.
Target sequence in this assay (P14902 whole entry): as above
Series [30] shares this target. As to the kind of experiment: Selectivity ratio of IC50 for IDO1 in IFNgamma-stimulated human DAN-G cells to IC50 for IDO1 in IFNgamma-stimulated human HepG2 cells.
Target sequence in this assay (P14902 whole entry, looked up): as the sequence (P14902 whole entry) above
Series [31] shares this target. As to the kind of experiment: Inhibition of IDO1 in IFNgamma-stimulated human A375 cells assessed as reduction in L-Kyn level at 10 uM measured after 48 hrs by HPLC analysis relative to control. In outline: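 Screen in melanoma A375 cells, which express IDO1 when treated with recombinant human IFN-γ. Cells were left untreated or given 10 µM compound for 48 h. L-Kyn was then measured. Cell viability was also checked.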
Target sequence in this assay (P14902 whole entry, looked up): as the sequence (P14902 whole entry) above

Series [32] has the same target. The series is described as follows: Selectivity ratio of IC50 for IDO1 in IFNgamma-stimulated human DAN-G cells to IC50 for IDO1 in IFNgamma-stimulated human LXF-289 cells.
Series [33] shares this target. The series is described as follows: Inhibition of IDO1 in IFNgamma-stimulated human HeLa cells assessed as reduction in L-Kyn level measured after 48 hrs by HPLC analysis. Format: cell-based.
The target is the same in series [34]. The series is described as follows: Selectivity ratio of IC50 for IDO1 in IFNgamma-stimulated human DAN-G cells to IC50 for IDO1 in IFNgamma-stimulated human MCF7 cells.

Calls of active or inactive are those of the source. No cut-off for these calls is given here.

As usually defined, the IC50 is the point on the concentration scale where inhibition reaches its midpoint. As usually defined, the inhibition is the percentage by which the read-out fell short of the control. A word on the Vd: it is a proportionality between amount in the body and measured concentration, not a real space. The term Cmax denotes the highest concentration seen after dosing. The term Kd denotes the constant that tells how readily two partners part at equilibrium.

Chain of Indoleamine 2,3-dioxygenase 1 (Mus musculus, UniProt P28776) (P28776 whole entry): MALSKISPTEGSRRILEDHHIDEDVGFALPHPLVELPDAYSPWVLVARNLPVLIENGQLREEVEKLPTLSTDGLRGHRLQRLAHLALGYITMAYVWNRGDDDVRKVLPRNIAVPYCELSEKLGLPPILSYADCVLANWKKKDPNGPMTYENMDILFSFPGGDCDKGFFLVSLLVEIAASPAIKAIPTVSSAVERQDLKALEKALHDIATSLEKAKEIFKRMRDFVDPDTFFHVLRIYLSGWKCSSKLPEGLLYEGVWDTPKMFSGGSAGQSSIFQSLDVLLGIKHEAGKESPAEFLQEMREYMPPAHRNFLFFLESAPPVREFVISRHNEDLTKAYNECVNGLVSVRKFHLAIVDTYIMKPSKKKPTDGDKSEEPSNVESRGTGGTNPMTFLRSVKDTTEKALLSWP
Chain of Tryptophan 2,3-dioxygenase (P48776 whole entry): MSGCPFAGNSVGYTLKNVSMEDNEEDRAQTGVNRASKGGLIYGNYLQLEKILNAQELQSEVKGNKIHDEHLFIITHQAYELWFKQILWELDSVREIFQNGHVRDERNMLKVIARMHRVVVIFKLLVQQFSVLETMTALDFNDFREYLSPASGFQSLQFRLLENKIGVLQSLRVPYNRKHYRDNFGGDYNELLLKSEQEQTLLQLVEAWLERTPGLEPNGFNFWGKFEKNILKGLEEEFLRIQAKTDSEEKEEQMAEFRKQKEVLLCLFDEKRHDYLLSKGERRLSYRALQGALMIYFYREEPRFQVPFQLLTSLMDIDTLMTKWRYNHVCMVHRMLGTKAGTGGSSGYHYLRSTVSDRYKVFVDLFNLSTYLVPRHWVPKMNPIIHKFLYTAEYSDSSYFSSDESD

Regarding `O=C(NCc1cccc(Cn2cnc3ccccc32)c1)c1cc2ccccc2[nH]1`, the t1/2 in series [1] turned out to be 39 min. The IC50 in series [2] turned out to be 9.3 nM; in [3] it was 72 nM; in series [7], 140 nM; in series [14] it was 83 nM; in series [16], 13200 nM. The inhibition in series [4] is 94%. For the same molecule, the viability at 48 h, 1 µM in [5] came to 99%. In addition, the Vd in [6] turned out to be 6.6 L/kg. Further, the Activity entry in the series with Monocyte [8], with Monocyte [18] and with Monocyte [21] was “Non-Toxic” each time. Also, the figures for the Ratio IC50 (in the series filed under Mus musculus [9]; in series [22]) were over 1000 and 1.9, respectively. In [10] (rat, microsomes, 0.25 h), the “inhibition (INH)” value is reported as “Not Active”. Moreover, the Drug metabolism result in series [11] and in series [12] was “Metabolite_Detected” each time. Besides, in series [13], the peak level (Cmax) was 2680 ng/mL. Further, the inhibition entry (in series [15]; in the series with Mus musculus [17]) was “Active” throughout. Besides, the remaining at 1 h, 50 µM in series [19] and in series [20] was 65% in each case.

Turning to `CC(=O)N1CCN(c2ccc(OCC3COC(Cn4ccnc4)(c4ccc(Cl)cc4Cl)O3)cc2)CC1` (stereo not given) [KETOCONAZOLE], the IC50 in series [23] came out at 6400 nM.

Consider `O=C(NCc1cccc(Cn2cnc3ccccc32)c1)c1cc(Br)c[nH]1`, for which the IC50 came out at 14 nM in series [24]; 12.7 nM in series [2]; 605 nM in series [7]; 67700 nM in series [10]; 43 nM in [29]; 21 nM in series [14]. The IC50 in series [33] came out at 64 nM; in series [16], 5460 nM. Besides, the inhibition in series [4] is 96%; in [31], over 30%. For the same molecule, the inhibition entry (in the series with Mus musculus [25]; in series [15]) was “Active” throughout. Also, the equilibrium dissociation constant (Kd) in series [26] is 550 nM. Further, in the series on Mus musculus [27], the inhibition result is “inactive”. Besides, in [5], the viability at 48 h, 1 µM was in the range of 85 to 100%. In addition, the Activity entry in the series with Monocyte [8], with Monocyte [18] and in the series with Monocyte [21] was “Non-Toxic” each time. Besides, the Ratio IC50 in series [28], in [30], in series [32], in [34] and in series [22] was over 1 throughout. For the same molecule, the Drug metabolism entry in series [11] and in series [12] was “Metabolite_Detected” throughout. Moreover, the remaining at 1 h, 50 µM in [19] and in series [20] was 32% in each case.
